Target: V-type proton ATPase subunit B, brain isoform (Bos taurus) (UniProt P31408)
Experiment: Inhibition of V-ATPase-driven proton transport in membrane vesicles derived from bovine chromaffin granules (bCG); Potency ratio expressed as IC50 of compound/IC50 of baf A1
Method in brief: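 Proton transport in bovine chromaffin granule inside-out vesicles, read by acridine orange (5 μM) fluorescence quench with 1 mM Na₂ATP, pH 7.4. IC50 from ≥3 duplicated doses by four-parameter logistic fit. Each IC50 is divided by the bafilomycin A₁ IC50 from the same experiment, to correct for membrane batch and protein level.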

V-type proton ATPase subunit B, brain isoform (Bos taurus), sequence (P31408 whole entry, canonical isoform): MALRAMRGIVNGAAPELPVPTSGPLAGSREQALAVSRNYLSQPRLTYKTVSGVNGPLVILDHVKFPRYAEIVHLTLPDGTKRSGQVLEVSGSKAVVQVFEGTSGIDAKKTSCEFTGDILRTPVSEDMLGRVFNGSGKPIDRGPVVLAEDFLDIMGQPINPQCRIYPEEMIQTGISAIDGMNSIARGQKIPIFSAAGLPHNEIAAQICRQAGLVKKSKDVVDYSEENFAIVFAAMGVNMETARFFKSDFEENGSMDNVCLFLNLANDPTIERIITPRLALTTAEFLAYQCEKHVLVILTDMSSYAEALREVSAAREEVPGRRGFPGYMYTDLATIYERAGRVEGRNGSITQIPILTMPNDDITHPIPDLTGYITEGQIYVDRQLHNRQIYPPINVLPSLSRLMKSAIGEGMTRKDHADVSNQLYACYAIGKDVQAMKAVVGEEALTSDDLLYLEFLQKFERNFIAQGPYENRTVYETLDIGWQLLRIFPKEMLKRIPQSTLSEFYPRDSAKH

Structure (SMILES)	Potency ratio
C/C=C/CC(=O)[C@@H](C)[C@H](O)[C@H](C)[C@H]1OC(=O)/C(OC)=C/C(C)=C/[C@@H](C)[C@@H](O)[C@@H](C)C/C(C)=C/C=C/[C@@H]1OC	21
CO/C1=C\C(C)=C\[C@@H](C)[C@@H](O)[C@@H](C)C/C(C)=C/C=C/[C@H](OC)[C@@H]([C@@H](C)[C@@H](O)[C@H](C)[C@@]2(O)CC(=O)[C@H](C)[C@@H](C(C)C)O2)OC1=O	2.2
CO/C1=C\C(C)=C\[C@@H](C)[C@@H](O)[C@@H](C)C/C(C)=C/C=C/[C@H](OC)[C@@H]([C@@H](C)[C@@H](O)[C@H](C)[C@@]2(OC)C[C@@H](O)[C@H](C)[C@@H](C(C)C)O2)OC1=O	1.4
CO/C1=C\C(C)=C\[C@@H](C)[C@@H](O)[C@@H](C)C/C(C)=C/C=C/[C@H](OC)[C@@H]([C@@H](C)[C@@H](O)[C@H](C)C(=O)/C=C/[C@H](C)C(O)C(C)C)OC1=O (some centres not stated)	15
CO/C1=C\C(C)=C\[C@@H](C)[C@@H](O)[C@@H](C)C/C(C)=C/C=C/[C@H](OC)[C@@H]([C@@H](C)[C@@H](O)[C@H](C)[C@@]2(O)C[C@@H](OC)[C@H](C)[C@@H](C(C)C)O2)OC1=O	1.2
CCO[C@@H]1C[C@](O)([C@@H](C)[C@H](O)[C@H](C)[C@H]2OC(=O)/C(OC)=C/C(C)=C/[C@@H](C)[C@@H](O)[C@@H](C)C/C(C)=C/C=C/[C@@H]2OC)O[C@H](C(C)C)[C@H]1C	1.2
CO/C1=C\C(C)=C\[C@@H](C)[C@@H](O)[C@@H](C)C/C(C)=C/C=C/[C@H](OC)[C@@H]([C@@H](C)[C@@H](O)[C@H](C)[C@@]2(O)C[C@@H](NC3CCCCC3)[C@H](C)[C@@H](C(C)C)O2)OC1=O	9.2
CO/C1=C\C(C)=C\[C@@H](C)[C@@H](O)[C@@H](C)C/C(C)=C/C=C/[C@H](OC)[C@@H]([C@@H](C)[C@@H](O)[C@H](C)C(O)C[C@H](O)[C@H](C)C(O)C(C)C)OC1=O (some centres not stated)	8.2
CO/C1=C\C(C)=C\[C@@H](C)[C@@H](O)[C@@H](C)C/C(C)=C/C=C/[C@H](OC)[C@@H]([C@@H](C)[C@@H](O)[C@H](C)[C@@]2(O)C[C@@H](N3CCCCC3)[C@H](C)[C@@H](C(C)C)O2)OC1=O	6.7
COC(=O)/C(=C/C(C)=C/[C@@H](C)[C@@H](O)[C@@H](C)C/C(C)=C/C=C/[C@H](OC)[C@H](O)[C@@H](C)[C@@H](O)[C@H](C)[C@@]1(O)C[C@@H](O)[C@H](C)[C@@H](C(C)C)O1)OC	330
CO/C1=C\C(C)=C\[C@@H](C)[C@@H](O)[C@@H](C)C/C(C)=C/C=C/[C@H](OC)[C@@H]([C@@H](C)[C@@H](O)[C@H](C)[C@@]2(O)C[C@@H](O)[C@H](C)[C@@H](C(C)C)O2)OC1=O	1
COC1/C=C(\C)C[C@@H](C)[C@@H](O)[C@@H](C)CC(C)/C=C/CC(OC)[C@@H]([C@@H](C)[C@@H](O)[C@H](C)[C@@]2(O)C[C@@H](O)[C@H](C)[C@@H](C(C)C)O2)OC1=O (some centres not stated)	2110
CCCO[C@@H]1C[C@](OC)([C@@H](C)[C@H](O)[C@H](C)[C@H]2OC(=O)/C(OC)=C/C(C)=C/[C@@H](C)[C@@H](O)[C@@H](C)C/C(C)=C/C=C/[C@@H]2OC)O[C@H](C(C)C)[C@H]1C	5
C/C=C/CC(O)[C@@H](C)[C@H](O)[C@H](C)[C@H]1OC(=O)/C(OC)=C/C(C)=C/[C@@H](C)[C@@H](O)[C@@H](C)C/C(C)=C/C=C/[C@@H]1OC (some centres not stated)	2.6
CO/C1=C\C(C)=C\[C@@H](C)C(=O)[C@@H](C)C/C(C)=C/C=C/[C@H](OC)[C@@H]([C@@H](C)[C@@H](O)[C@H](C)[C@@]2(O)CC(=O)[C@H](C)[C@@H](C(C)C)O2)OC1=O	112
CO/C1=C\C(C)=C\[C@@H](C)C(=O)[C@@H](C)C/C(C)=C/C=C/[C@H](OC)[C@@H]([C@@H](C)[C@@H](O)[C@H](C)[C@@]2(O)C[C@@H](O)[C@H](C)[C@@H](C(C)C)O2)OC1=O	32
CO/C1=C\C(C)=C\C(C)C(=O)[C@@H](C)C/C(C)=C/C=C/C(OC)[C@@H]([C@@H](C)C(=O)[C@H](C)C2=CC(=O)[C@H](C)[C@@H](C(C)C)O2)OC1=O (some centres not stated)	3050

Reference: ChEMBL document CHEMBL1131233, “Synthesis and structure-activity relationships of bafilomycin A1 derivatives as inhibitors of vacuolar H+-ATPase” (J Med Chem, 1998)
